Assay results as given in ChEMBL document CHEMBL1208778, “Synthesis and anti-cancer activity of chalcone linked imidazolones” (2010).
Active and inactive are the calls of the source. No cut-off for these calls is given here.

Tests used:
Assay type in all cases: functional
[1] = system: COLO 205; experiment: Growth inhibition of human COLO205 cells
Outline: (§1)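 Five-dose testing was run within the NCI (Bethesda) in vitro Anticancer Screen Program on a panel of 53 human tumour cell lines from nine cancer types. Growth inhibition is reported as GI50.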

[2] = system: HOP-62; experiment: Growth inhibition of human HOP62 cells; outline: as §1
[3] = system: SF-268; experiment: Growth inhibition of human SF268 cells; outline: as §1
[4] = system: MDA-MB-435; experiment: Growth inhibition of human MDA-MB-435 cells; outline: as §1
[5] = system: OVCAR-8; experiment: Growth inhibition of human OVCAR8 cells; outline: as §1
[6] = system: SN12C; experiment: Growth inhibition of human SN12C cells
Outline: (§2)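 Compounds that passed a preliminary screen were tested at five doses in the NCI (Bethesda) in vitro Anticancer Screen Program against a 53-line human tumour panel spanning leukemia, lung, colon, CNS, melanoma, ovarian, renal, prostate and breast. Growth inhibition is reported as GI50.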

[7] = system: U-251; experiment: Growth inhibition of human U251 cells; outline: as §2
[8] = system: SK-OV-3; experiment: Growth inhibition of human SKOV3 cells; outline: as §2
[9] = system: MCF7; experiment: Cell cycle arrest in human MCF7 cells assessed as accumulation at G2/M phase at 10 uM after 24 hrs by FACS analysis
Outline: (§3)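 MCF-7 breast carcinoma cells were exposed to 10 µM test compound for 24 h, with DMSO as the vehicle control. Cell-cycle distribution was read by FACS as the percentage of cells in G0, G1, S and G2/M.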

[10] = system: NCI-H226; experiment: Growth inhibition of human NCI-H226 cells; outline: as §1
[11] = system: MCF7; experiment: Cell cycle arrest in human MCF7 cells assessed as accumulation at S phase at 30 uM after 24 hrs by FACS analysis
Outline: (§4)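 MCF-7 cells were treated at 30 µM for 24 h alongside a DMSO control. Fractions in G0, G1, S and G2/M phases were measured by FACS, and values are means of three experiments.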

[12] = system: K562; experiment: Growth inhibition of human K562 cells; outline: as §1
[13] = system: UACC-62; experiment: Growth inhibition of human UACC62 cells; outline: as §2
[14] = system: A498; experiment: Growth inhibition of human A498 cells; outline: as §1
[15] = system: HCT-15; experiment: Growth inhibition of human HCT15 cells; outline: as §1
[16] = system: SNB-75; experiment: Growth inhibition of human SNB75 cells; outline: as §2
[17] = system: MCF7; experiment: Cell cycle arrest in human MCF7 cells assessed as accumulation at S phase at 10 uM after 24 hrs by FACS analysis; outline: as §3
[18] = system: PC-3; experiment: Growth inhibition of human PC3 cells; outline: as §1
[19] = system: NCI-H522; experiment: Growth inhibition of human NCI-H522 cells; outline: as §1
[20] = system: HCC 2998; experiment: Growth inhibition of human HCC2998 cells; outline: as §1
[21] = system: Hs-578T; experiment: Growth inhibition of human Hs 578T cells; outline: as §1
[22] = system: ACHN; experiment: Growth inhibition of human ACHN cells; outline: as §1
[23] = system: NCI/ADR-RES; experiment: Growth inhibition of human NCI/ADR-RES cells; outline: as §1
[24] = system: MCF7; experiment: Cell cycle arrest in human MCF7 cells assessed as accumulation at G0 phase at 30 uM after 24 hrs by FACS analysis; outline: as §4
[25] = system: NCI-H322M; experiment: Growth inhibition of human NCI-H322M cells; outline: as §1
[26] = system: BT-549; experiment: Growth inhibition of human BT549 cells; outline: as §1
[27] = system: SF-539; experiment: Growth inhibition of human SF539 cells; outline: as §1
[28] = system: LOX IMVI; experiment: Growth inhibition of human LOXIMVI cells; outline: as §1
[29] = system: EKVX; experiment: Growth inhibition of human EKVX cells; outline: as §1
[30] = system: SK-MEL-2; experiment: Growth inhibition of human SK-MEL-2 cells; outline: as §1
[31] = system: T47D; experiment: Growth inhibition of human T47D cells; outline: as §2
[32] = system: UACC-257; experiment: Growth inhibition of human UACC257 cells; outline: as §2
[33] = Growth inhibition of human RPMI8266 cells; outline: as §1
[34] = system: MCF7; experiment: Cell cycle arrest in human MCF7 cells assessed as accumulation at G2/M phase at 30 uM after 24 hrs by FACS analysis; outline: as §4
[35] = system: NCI-H460; experiment: Growth inhibition of human NCI-H460 cells; outline: as §1
[36] = system: 786-0; experiment: Growth inhibition of human 786-0 cells; outline: as §1
[37] = system: SW-620; experiment: Growth inhibition of human SW620 cells; outline: as §2
[38] = system: NCI-H23; experiment: Growth inhibition of human NCI-H23 cells; outline: as §1
[39] = system: SK-MEL-28; experiment: Growth inhibition of human SK-MEL-28 cells; outline: as §1
[40] = system: KM12; experiment: Growth inhibition of human KM12 cells; outline: as §1
[41] = system: HCT-116; experiment: Growth inhibition of human HCT116 cells; outline: as §1
[42] = system: CAKI-1; experiment: Growth inhibition of human Caki1 cells; outline: as §1
[43] = system: M14; experiment: Growth inhibition of human M14 cells; outline: as §1
[44] = system: MCF7; experiment: Growth inhibition of human MCF7 cells; outline: as §1
[45] = system: RXF 393; experiment: Growth inhibition of human RXF393 cells; outline: as §1
[46] = system: A549; experiment: Growth inhibition of human A549 cells; outline: as §1
[47] = system: SNB-19; experiment: Growth inhibition of human SNB19 cells; outline: as §2
[48] = system: MCF7; experiment: Cell cycle arrest in human MCF7 cells assessed as accumulation at G1 phase at 30 uM after 24 hrs by FACS analysis; outline: as §4
[49] = system: TK-10; experiment: Growth inhibition of human TK10 cells; outline: as §2
[50] = system: HT-29; experiment: Growth inhibition of human HT-29 cells; outline: as §1
[51] = system: UO-31; experiment: Growth inhibition of human UO31 cells; outline: as §2
[52] = system: OVCAR-3; experiment: Growth inhibition of human OVCAR-3 cells; outline: as §1
[53] = system: SK-MEL-5; experiment: Growth inhibition of human SK-MEL-5 cells; outline: as §1
[54] = system: SF-295; experiment: Growth inhibition of human SF295 cells; outline: as §1
[55] = system: MDA-MB-231; experiment: Growth inhibition of human MDA-MB-231 cells; outline: as §1
[56] = system: OVCAR-5; experiment: Growth inhibition of human OVCAR5 cells; outline: as §1
[57] = system: Malme-3M; experiment: Growth inhibition of human MALME-3M cells; outline: as §1
[58] = system: MCF7; experiment: Cell cycle arrest in human MCF7 cells assessed as accumulation at G0 phase at 10 uM after 24 hrs by FACS analysis; outline: as §3
[59] = system: OVCAR-4; experiment: Growth inhibition of human OVCAR4 cells; outline: as §1
[60] = system: MCF7; experiment: Cell cycle arrest in human MCF7 cells assessed as accumulation at G1 phase at 10 uM after 24 hrs by FACS analysis; outline: as §3

COc1cc(/C=C/C(=O)c2cccc(-n3cc(-c4cc(OC)c(OC)c(OC)c4)[nH]c3=O)c2)cc(OC)c1OC
GI50 [1]: 1520 nM | GI50 [2]: 3.08 µM | GI50 [3]: 2200 nM | GI50 [4]: 2110 nM | GI50 [5]: 2320 nM | GI50 [6]: 2750 nM | GI50 [7]: 1230 nM | GI50 [8]: 5.12 µM | Activity [9]: 23.12% | GI50 [10]: 14.4 µM | Activity [11]: 7.85% | GI50 [12]: 590 nM | GI50 [13]: 1870 nM | GI50 [14]: 20.3 µM | GI50 [15]: 1890 nM | GI50 [16]: 5.13 µM | Activity [17]: 25.65% | GI50 [18]: 2630 nM | GI50 [19]: 1050 nM | GI50 [20]: 1920 nM | GI50 [21]: inactive | GI50 [22]: 1740 nM | GI50 [23]: 2100 nM | Activity [24]: 39.7% | GI50 [25]: 3.61 µM | GI50 [26]: 1520 nM | GI50 [27]: 3.12 µM | GI50 [28]: 1230 nM | GI50 [29]: 9.47 µM | GI50 [30]: 3.02 µM | GI50 [31]: 3.08 µM | GI50 [32]: 2220 nM | GI50 [33]: 230 nM | Activity [34]: 9.75% | GI50 [35]: 1730 nM | GI50 [36]: 1590 nM | GI50 [37]: 1030 nM | GI50 [38]: 2000 nM | GI50 [39]: 1610 nM | GI50 [40]: 1120 nM | GI50 [41]: 740 nM | GI50 [42]: 2890 nM | GI50 [43]: 2120 nM | GI50 [44]: 470 nM | GI50 [45]: 1620 nM | GI50 [46]: 3.03 µM | GI50 [47]: 4.07 µM | Activity [48]: 42.7% | GI50 [49]: 3000 nM | GI50 [50]: 1700 nM | GI50 [51]: 960 nM | GI50 [52]: 1480 nM | GI50 [53]: 2760 nM | GI50 [54]: 4.96 µM | GI50 [55]: 4.19 µM | GI50 [56]: 4.38 µM | GI50 [57]: 1800 nM | Activity [58]: 3.63% | GI50 [59]: 3.77 µM | Activity [60]: 47.6%
